Screening data (PubChem BioAssay)
The full list was thinned out, with hits kept by preference.
RORA inh – RORA (human) inhibition; P35398; actives 0.43% (n = 65,000); inhibition, % at 10 µM; CHO-K1 Gal4-RORA LBD luciferase reporter, luminescence;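 active = inhibition above the mean of all tested compounds plus 3 SD, cut at about 52% in these data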;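 note: 0% = RORA-transfected cells with DMSO and 100% = mock-transfected cells lacking RORA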
Target sequence (P35398 whole entry, looked up, the tested form may be a part): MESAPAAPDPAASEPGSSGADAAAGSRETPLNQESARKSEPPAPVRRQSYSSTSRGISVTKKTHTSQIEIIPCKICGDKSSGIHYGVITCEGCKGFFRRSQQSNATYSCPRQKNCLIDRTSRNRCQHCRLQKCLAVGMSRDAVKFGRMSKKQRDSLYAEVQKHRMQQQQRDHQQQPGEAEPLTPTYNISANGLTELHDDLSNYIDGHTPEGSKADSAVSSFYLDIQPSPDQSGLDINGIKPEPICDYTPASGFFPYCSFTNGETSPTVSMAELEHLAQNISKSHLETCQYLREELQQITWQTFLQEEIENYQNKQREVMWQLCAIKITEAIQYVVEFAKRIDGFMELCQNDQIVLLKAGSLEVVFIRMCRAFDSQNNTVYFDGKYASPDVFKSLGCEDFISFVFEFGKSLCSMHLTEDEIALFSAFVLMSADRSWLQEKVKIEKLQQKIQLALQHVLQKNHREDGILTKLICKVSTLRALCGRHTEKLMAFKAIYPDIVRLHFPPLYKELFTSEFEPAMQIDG
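Material: transiently transfected CHO-K1 cells, Gal4-DBD/human RORA-LBD fusion plus 5xGal4-luciferase reporter; doses: single concentration per compound, 10 µM final; incubation: 20 h at 37 °C; detection: luminescence from basal luciferase reporter expression; read-out: % inhibition of basal luciferase versus +RORA/-RORA DMSO controls; replication: tested once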
Starred values were filed as active, the others as inactive.

For CCCCC(=O)Nc1ccc(N2CCN(C(=O)CC)CC2)cc1 the results were RORA inh 10.5.
`CC(=O)c1ccc(NC(=O)c2noc3c2CCCCC3)cc1` gave RORA inh -50.4.
`COCCOC(=O)c1c(C)nc(SCC(=O)Nc2ccc(OC)cc2)c(C#N)c1-c1ccco1` gave RORA inh -2.1.
CCN(CC)c1ccc(NC(=O)CN2C(=O)CC(C)(C)S(=O)(=O)c3ccccc32)c(C)c1 was read as RORA inh -11.7.
Screening Cc1cc(C)n(-c2ccc(C(=O)Nc3ccc4c(c3)OCCO4)cc2)n1 returned RORA inh -75.3.
Screening Cc1ccc(NC(=O)Cc2nn(C)c(=O)c3ccccc23)cc1F returned RORA inh 76.0*.
`Cc1ccc(-c2cc(-c3cccc(F)c3)n[nH]2)c(O)c1` gave RORA inh -68.4.
`Cc1cccc(OCCOCCN2CCOCC2)c1C` gave RORA inh -2.1.
Screening Cc1ccc2nc(-c3ccccc3)cn2c1 returned RORA inh 89.1*.
O=C(O)c1cccc(COc2ccc(CO)cc2Cl)c1 was read as RORA inh 93.8*.
For O=C1N/C(=C\c2ccccc2)c2ccccc21 the results were RORA inh -51.2.
O=c1ccc2cc3c([nH]c4ccc(Br)cc43)oc-2c1O was read as RORA inh 9.5.
Screening COc1ccc(C(=O)Nn2c(SCC(=O)NCc3ccco3)nc3ccccc3c2=O)cc1 returned RORA inh 59.3*.
CCN1CCN(c2cc(C)c3cc(NC(=O)c4cncc(Br)c4)ccc3n2)CC1 was read as RORA inh -6.9.
Screening CCOC(=O)c1sc2nc(NC(=O)c3cccs3)sc2c1C returned RORA inh -60.1.
CCCCN1CCc2c([nH]c3ccc(C)cc23)C1=O was read as RORA inh -50.9.
`Cc1nnc(SCC(=O)N2CCN(S(=O)(=O)c3ccccc3)CC2)n1Cc1ccccc1` gave RORA inh 21.7.
`Cn1c(=O)cc(SCC(=O)NCCCN2CCOCC2)c2ccc(Cl)cc21` gave RORA inh -1.2.
`O=C(Cn1ncc2c(=O)oc3ccccc3c21)N1CCC(N2CCCCC2)CC1` gave RORA inh -13.8.
CCN(CC)CCN1C(=O)C(=O)/C(=C(/O)c2c(C)[nH]c(C(=O)OC)c2C)C1c1cccc(OC)c1 (stereo not given) was read as RORA inh 22.3.
For Cc1nnc(C)n1/N=C/c1cccn1C the results were RORA inh 8.4.
For c1csc(CCNc2ncnc3sc4c(c23)CCC4)c1 the results were RORA inh 71.7*.
Screening CC1CCCCN1C(=O)CSc1nc(C2CC2)nc2c1cnn2-c1ccccc1 (stereo not given) returned RORA inh 4.2.
`CC(C)C(=O)Nc1ccc2c(c1)C(=O)N(CCC(=O)O)C2=O` gave RORA inh 2.7.
CCOC(=O)Cn1cnc2c(C#N)c3n(c2c1=O)CCCCC3 was read as RORA inh 12.2.
Screening CC(C)c1ccc(C(=O)CSc2ncn[nH]2)cc1 returned RORA inh -53.4.
`CCOc1ccc2nc(N3CCC(C(=O)N4CCN(c5ncccn5)CC4)CC3)sc2c1` gave RORA inh -69.4.
For CCOC(=O)c1c(NC(=O)c2ccn(CC)n2)sc2c1CCCC2 the results were RORA inh 25.3.
Screening CC(C)n1c(=N)c(C(=O)NCCc2ccccc2)cc2c(=O)n3ccccc3nc21 returned RORA inh -4.2.
For Cc1nnc(SC(=O)N2c3ccccc3Sc3ccccc32)s1 the results were RORA inh 71.3*.
`CC(=O)Nc1ccc(SCC(=O)c2cc(C)n(Cc3cccs3)c2C)cc1` gave RORA inh 67.0*.
Screening CCOC(=O)c1[nH]c(C)c(C(=O)Nc2ccc(F)cc2)c1C returned RORA inh 8.4.
Screening CN(C)c1ccc(C2=NOC(CN3C(=O)c4ccccc4S3(=O)=O)C2)cc1 (stereo not given) returned RORA inh -60.1.
CC(CC(=O)c1cccs1)CC(=O)c1cccs1 was read as RORA inh -73.9.
Screening COc1ccc(OCCSc2nc3ccccc3n2CC(=O)O)cc1 returned RORA inh 1.8.
`Cc1ccc(NC2=Nc3ccccc3CS2)cc1` gave RORA inh 61.0*.
Screening CCOc1cccc(-c2nnc3n2N=C(c2cc(OC)ccc2OC)CS3)c1 returned RORA inh -61.1.
